Screening data (PubChem)
Scp-1 inhibitor: Scp-1 (human) phosphatase inhibition. Q9GZU7. Recombinant Scp1, phosphopeptide, malachite green phosphate absorbance. inhibition, % at 20 µM. 340,000 compounds, 0.88% hits. AID 493091;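 active = inhibition above about 50% at 20 µM, limit read from the data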;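 also: plate controls were DMSO wells with enzyme for no effect and wells lacking enzyme for full effect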
Target sequence (Q9GZU7 76-261 limits assumed): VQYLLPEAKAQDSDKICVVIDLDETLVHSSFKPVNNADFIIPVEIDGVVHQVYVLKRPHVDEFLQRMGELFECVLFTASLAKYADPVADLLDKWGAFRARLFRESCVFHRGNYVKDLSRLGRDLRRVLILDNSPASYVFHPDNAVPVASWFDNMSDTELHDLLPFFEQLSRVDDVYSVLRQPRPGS
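Times: enzyme reaction 45 min at room temperature, colour 5 min, stabilisation 30 min. Material: SCP-1 catalytic fragment, aa 76-261. Medium: Acidic Tris acetate buffer with magnesium and detergent. Signal: colorimetric free-phosphate detection, absorbance 630 nm. Read-out basis: % inhibition of SCP-1 phosphate liberation. Reagent: Phosphorylated 17-residue peptide substrate.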
GRK2 inh: inhibitors of human GRK2 displacing RNA aptamer; bead flow cytometry, FAM-aptamer displacement from GRK2; 330,000 compounds, 0.59% hits; inhibition of aptamer binding, % at 10 µM; P25098;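 active = inhibition of aptamer binding above 40%, roughly 3 SD of noise, on plates passing a quality check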;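 also: median bead fluorescence of bound FAM aptamer so fluorescent compounds give negative values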
STEP block: blocks human striatal-enriched tyrosine phosphatase | P54829 | recombinant STEP, OMFP fluorogenic substrate, fluorescence | inhibition, % at 20 µM | 360,000 compounds, 0.25% hits;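 active = inhibition at 20 µM, scaled per plate between control wells, above about 37%, limit read from the data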;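 also: 0% = DMSO with enzyme and substrate and 100% = substrate only without enzyme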
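Assay system: isolated STEP enzyme / Timing: 20 min at room temperature, dark / Doses: 20 µM, 1% DMSO / Technique: fluorescence intensity, excitation 480 nm, emission 540 nm / Reagent: fluorogenic phosphatase substrate OMFP at 25 µM final / Measure: percent inhibition scaled to no-enzyme and uninhibited-enzyme controls, plate-pattern corrected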
DNMT1 inh: DNMT1 (human) enzyme inhibition | DNMT1 molecular beacon, Hinp1I cleavage, fluorescence | inhibition (reported as % activation of signal), % at 10 µM | 360,000 compounds, 0.83% hits; in the data active = inhibition above about 50%
LMPTP block: blocks human LMPTP phosphatase. 360,000 compounds, 0.22% hits. recombinant LMPTP-A, OMFP fluorogenic substrate, fluorescence intensity. inhibition, % at 20 µM. AID 651560. P24666;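 active = compounds that cut the enzyme signal by at least half of the control window in the single-dose screen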;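 also: plate controls were DMSO wells with enzyme plus substrate for no effect and substrate without enzyme for full effect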
Target sequence (P24666 whole entry, looked up): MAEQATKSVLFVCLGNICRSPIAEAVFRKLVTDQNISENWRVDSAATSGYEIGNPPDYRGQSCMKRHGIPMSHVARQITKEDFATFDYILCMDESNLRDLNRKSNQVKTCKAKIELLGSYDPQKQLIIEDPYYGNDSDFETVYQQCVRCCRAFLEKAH
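Buffer or medium: Bis-Tris pH 6.0, DTT, detergent; Assay system: LMPTP-A enzyme; Quantity: 0.625 nM enzyme; Detection: endpoint fluorescence intensity; Times: 50 min dark incubation at room temperature; Controls: substrate-only low control, DMSO enzyme-plus-substrate high control; Doses: single 20 µM dose; Read-out: percent inhibition versus substrate-only and uninhibited controls; Reagent: 400 µM OMFP.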
SUMO1-SIM PPI: alters human SUMO1 binding to SIM partners; P63165; SUMO1 binding to a labelled peptide, TR-FRET, 1 h; inhibition, % at 20 µM; 360,000 compounds, 0.33% hits; in the data active = inhibition above about 37%
Target sequence (P63165 whole entry, looked up): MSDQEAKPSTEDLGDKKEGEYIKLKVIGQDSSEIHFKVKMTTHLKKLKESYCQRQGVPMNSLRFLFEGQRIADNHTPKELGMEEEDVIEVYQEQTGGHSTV
DNMT1 confirm: DNMT1 inhibition confirmation, single concentration; shares compounds with DNMT1 inh; DNMT1 molecular beacon HinP1I cleavage, fluorescence; inhibition, % at 10 µM; 2,300 compounds, 8% hits;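 active = average inhibition of at least 30% in the single-concentration confirmation test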
Beacon interf: shows spectral interference in the DNMT1 beacon assay; AID 602387; shares compounds with DNMT1 inh; activation (fluorescence interference), % at 10 µM; DNMT1 molecular beacon spectral interference counterscreen, fluorescence 485/520; 2,300 compounds, 1% hits;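 active = activation of at least 30% at 10 µM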;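 also: DNMT1 catalytic domain with a HinP1I cleavage step and a FAM/dabcyl DNA beacon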
* hit, by the source's call; nt = not tested or not shown. A selection: hits, their analogues and other compounds. The true share with any hit is near 2.2%.

SMILES | Scp-1 inhibitor | GRK2 inh | STEP block | DNMT1 inh | LMPTP block | SUMO1-SIM PPI | DNMT1 confirm | Beacon interf
CC(=O)Nc1ccc(NC(=O)c2cc(-c3ccc(C)c(C)c3O)n[nH]2)cc1 | -19 | 0 | 0 | -12 | 0 | 6 | nt | nt
O=C(CC1Oc2ccccc2NC1=O)NC1CCCC1 (stereo not drawn) | -12 | 1 | 0 | 5 | -1 | 6 | nt | nt
CC(C)(C)C(C(=O)NCc1ccccc1)N1CCN(CCN2CCOCC2)CC1 (stereo not drawn) | nt | nt | nt | nt | -3 | 4 | nt | nt
O=C(/C=C/c1ccco1)c1ccc(NC(=O)C23CC4CC(CC(C4)C2)C3)cc1 | 24 | 3 | 3 | 72* | 1 | 1 | 3 | 0
O=C(NCCO)c1ccc2nc(-c3ccco3)c(-c3ccco3)nc2c1 | 31 | 7 | 6 | 58* | 6 | 44* | 3 | 2
O=C(CCN1CCc2ccccc21)c1ccc2c(c1)OCCO2 | 1 | 16 | 2 | 54* | 25 | -10 | 2 | 1
CCCCN(C(=O)c1cccc(-n2cccc2)c1)c1c(N)n(CCC)c(=O)[nH]c1=O | 70* | 4 | 8 | 62* | 4 | 13 | 5 | 6
CC(C)C[C@H]1CN(CCCC[C@H]2CNC(=O)C(=O)N2CCc2ccc(O)cc2)C(=O)C(=O)N1CCc1ccccc1 | nt | nt | nt | nt | 0 | 5 | nt | nt
O=C(Nc1c(Cl)cc2c(c1Cl)Cc1cc([N+](=O)[O-])ccc1-2)C(Cl)Cl | 2 | nt | 4 | 21 | 1 | -22 | nt | nt
N#Cc1c(NC(=O)CSc2nnc(-c3ccco3)n2-c2ccccc2)sc2c1CCC2 | 4 | 0 | -1 | 67* | 8 | 29 | 0 | 3
Cc1ccc(NC(=O)Cn2cnc(C(=O)Nc3ccc(C)c(C)c3)n2)cc1C | 4 | 0 | 1 | 52* | -1 | -3 | 2 | 3
CCOC(=O)C1(C)CCN1C(=O)Cc1ccc(OC)cc1 (stereo not drawn) | nt | nt | -3 | 1 | -2 | -4 | nt | nt
S=c1[nH]nc(-c2ccncc2)n1/N=C/c1cn(-c2ccccc2)nc1-c1ccc(Cl)cc1 | 12 | 2 | 2 | 75* | 2 | 0 | 1 | 6
Cc1ccc(/C=C/C(=O)N2CCc3ccccc32)o1 | 52* | 9 | 4 | 86* | 2 | -3 | 8 | 2
NS(=O)(=O)c1ccc(CCNc2nc3c(-c4cccc(F)c4)nnn3c3ccccc23)cc1 | -14 | 0 | 5 | 72* | 27 | -5 | 7 | -2
CCCCCC(=O)N1C[C@@H](n2cc(C3CC3)nn2)[C@H](O)C[C@@H]1c1ccc(Cl)cc1 | nt | nt | 1 | 0 | 0 | 10 | nt | nt
CC1(C(=O)NCC2CCOCC2)Cc2c(-c3cccc(C(F)(F)F)c3)ccnc2O1 (stereo not drawn) | nt | nt | 1 | 84* | -1 | -4 | 7 | 7
CCCCNc1ccc(C(CC(N)=O)NC(=O)Cc2cccc3ccccc23)cc1[N+](=O)[O-] (stereo not drawn) | -6 | 0 | 1 | 51* | 2 | -4 | 6 | 12
O=C(/C=C/c1ccco1)N1CCC(Cc2ccccc2)CC1 | 17 | 0 | 1 | 87* | 4 | 1 | 7 | -2
O=C(NCc1ccncc1)[C@@H]1CCCN1C(=O)[C@H]1CCCN1C(=O)c1ccccc1 | nt | nt | nt | nt | -2 | 1 | nt | nt
COC(=O)c1ccccc1S(=O)(=O)NNC(=O)c1nn(C)c(=O)c2ccccc12 | -4 | 0 | -1 | 53* | -1 | 12 | 5 | 6
Cc1cc(-c2ccco2)c(C#N)c2nc3ccccc3n12 | 66* | 1 | 25 | 69* | 73* | 30 | 5 | 9
COc1ccc(NC(=O)COc2ccc3c(C)cc(=O)oc3c2)cc1S(=O)(=O)N1CCCCC1 | 8 | 0 | 3 | 63* | 2 | 6 | -1 | -9
NC(=O)c1ccc(-c2ccc(Br)cc2)o1 | -3 | 0 | -4 | -2 | 1 | -15 | nt | nt
COc1ccccc1C(=O)NC(=S)Nc1ccc(N2CCCC2)cc1 | 8 | 0 | 2 | 68* | 4 | 9 | 5 | 4
SMILES | Scp-1 inhibitor | GRK2 inh | STEP block | DNMT1 inh | LMPTP block | SUMO1-SIM PPI | DNMT1 confirm | Beacon interf
COc1cc(NS(=O)(=O)c2ccc(-n3cccn3)cc2)cc(OC)c1 | nt | nt | -1 | 1 | 0 | 6 | nt | nt
CC(/C=C1\SC(=S)N(c2ccc(C(=O)O)cc2)C1=O)=C\c1ccccc1 | 18 | 4 | 2 | 110* | 17 | 57* | 6 | 0
COc1ccc(Cc2c(-c3ccco3)nc3ccc(Cl)cn23)c(C)c1 | nt | nt | 2 | 84* | 8 | 4 | 3 | 0
CCCCCCn1c(=O)n2n(c1=O)C[C@]1(OC(=O)NCc3ccco3)CN(S(=O)(=O)c3ccc(C)cc3)C[C@]1(O)C2 | nt | nt | 0 | 4 | 2 | 1 | nt | nt
O=C(/C=C/c1ccc(Cl)cc1Cl)N1CCN(c2ccc([N+](=O)[O-])c(N3CCOCC3)c2)CC1 | -1 | 6 | -5 | -6 | 9 | -4 | nt | nt
CC(C)C[C@H]1CNC(=O)C(=O)N1C[C@H](Cc1ccc(O)cc1)NC(=O)Cc1ccccc1 | nt | nt | nt | nt | -2 | 1 | nt | nt
Cn1c(CCN2CCOCC2)nc2cc(NC(=O)COc3ccc([N+](=O)[O-])cc3)ccc21 | -5 | 0 | 5 | 2 | 1 | -14 | nt | nt
CCOc1ccc(C(=O)Nc2cc(-c3nc4ccccc4[nH]3)ccc2C)cc1[N+](=O)[O-] | 1 | 2 | 3 | -17 | 2 | -3 | nt | nt
Cc1cc(C)cc(Cn2cc(CN3CC(N4CCSCC4)CS3(=O)=O)nn2)c1 (stereo not drawn) | nt | nt | nt | nt | 0 | -1 | nt | nt
O=C(CCS(=O)(=O)c1ccccc1)Nc1ccc(S(=O)(=O)Nc2ncccn2)cc1 | -1 | 0 | 1 | 2 | -2 | 6 | nt | nt
O=C(NC(=S)Nc1cc(S(=O)(=O)N2CCOCC2)ccc1N1CCOCC1)c1ccco1 | -2 | 3 | -1 | 60* | 0 | -1 | 3 | 3
CCNCc1cc(Br)c(OCC(=O)Nc2ccccc2)c(OC)c1 | -9 | 0 | -2 | 7 | 0 | 0 | nt | nt
O=C(NC1CCCC1)C(c1ccncc1)N(Cc1ccccc1)C(=O)Cc1cccs1 (stereo not drawn) | -1 | 1 | 2 | 1 | 0 | 0 | nt | nt
COc1ccc(OC)c2sc(NC(=O)c3ccc(Cl)s3)nc12 | -12 | 5 | 1 | 61* | 7 | -1 | 6 | 0
Cc1cc(C(F)(F)F)c2c(C)nn(CCc3nn[nH]n3)c2n1 | 1 | 0 | -2 | 2 | -1 | 10 | nt | nt
